PfM18AAP inh = PfM18AAP inhibitors, malaria aminopeptidase, primary screen, biochemical, QFRET, recombinant enzyme; M18 aspartyl aminopeptidase (Plasmodium falciparum 3D7); inhibition, % at 7.35 µM; actives 1.2% (n = 290,000); H-Glu-NHMec fluorogenic cleavage;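 active = inhibition above the campaign mean inhibition over all tested compounds plus 3 SD, cut at about 28% in these data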;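 also: 0% = plate median of test compound wells and 100% = 2 mM ZnCl2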
ALR inh = inhibitors of human ALR sulfhydryl oxidase, primary screen, biochemical, H2O2 detection, HRP-luminol luminescence, single point; FAD-linked sulfhydryl oxidase ALR (Homo sapiens), P55789; purified ALR, DTT oxidation; inhibition, % (concentration not given with the values); actives 3.8% (n = 290,000); AID 485317, 2010;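 active = mean replicate inhibition above about 79%, with every replicate also reaching it, limit read from the data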
Target sequence (P55789 whole entry, looked up): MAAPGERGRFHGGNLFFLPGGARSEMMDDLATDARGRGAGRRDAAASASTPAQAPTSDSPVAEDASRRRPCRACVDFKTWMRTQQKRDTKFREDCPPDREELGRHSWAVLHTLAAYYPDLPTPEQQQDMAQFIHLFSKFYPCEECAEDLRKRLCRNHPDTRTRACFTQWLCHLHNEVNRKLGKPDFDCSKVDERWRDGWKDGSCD
HCV core dimer = inhibitors of HCV core protein dimerization, primary screen, biochemical, TR-FRET, high-throughput; TR-FRET GST/Flag-core106 dimerization, 1536-well; inhibition, % at 5 µM; actives 0.33% (n = 300,000); AID 1899, 2009;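 active = inhibition above the mean of all tested compounds plus 3 SD, set per screening campaign, cut at about 45% in these data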
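Material: GST/Flag-tagged HCV core106 proteins. Incubation: 4 h, 22.5 °C incubation. Read-out basis: inhibition (%) from 671 over 617 nm ratio. Measured by: TR-FRET, excitation 340 nm, emission 617 and 671 nm.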
HCV NS3 hel inh = inhibitors of HCV NS3 helicase, primary screen, biochemical, Cy5 molecular beacon fluorescence; inhibition, % at 10.9 µM; AID 1800, 2009; NS3 helicase DNA unwinding; actives 0.56% (n = 290,000); Hepatitis C virus NS3 helicase;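 active = inhibition above the mean of all tested compounds plus 3 SD, set per campaign, cut at about 35% in these data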;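 also: 0% = DMSO wells and 100% = thioflavine S control wells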
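Test system: hepatitis C virus NS3 helicase domain fragment enzyme. Also added: annealed dual-labelled DNA beacon duplex, ATP-started. Timing: 60 min unwinding reaction at 25 °C after ATP addition. Technique: Cy5 fluorescence. Measure: % inhibition of unwinding.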
EBNA-1 inhibitor = EBNA-1 DNA-binding inhibitors, primary screen, biochemical, fluorescence polarization. inhibition, % at 14.8 µM. actives 0.34% (n = 300,000). AID 1950, 2009; in the data active = inhibition above about 28%
ZTA counter = ZTA (EBV) inhibition in EBNA-1 counter-screen. P03206. ZTA-DNA binding, fluorescence polarization. inhibition, % at 11 µM. actives 0.15% (n = 320,000); in the data active = inhibition above about 33%
Target sequence (P03206 whole entry, looked up): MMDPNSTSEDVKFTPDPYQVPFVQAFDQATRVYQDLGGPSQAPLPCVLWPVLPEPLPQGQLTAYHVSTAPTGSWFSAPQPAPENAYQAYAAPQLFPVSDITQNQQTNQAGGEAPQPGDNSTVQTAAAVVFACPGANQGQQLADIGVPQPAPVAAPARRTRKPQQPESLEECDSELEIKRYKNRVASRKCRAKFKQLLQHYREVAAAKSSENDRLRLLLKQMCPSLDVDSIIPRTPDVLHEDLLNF
NS3 hel confirm = HCV NS3 helicase inhibitors, retest, confirmation, biochemical, Cy5 molecular beacon fluorescence, triplicate; actives 31% (n = 1,600); shares compounds with HCV NS3 hel inh; inhibition, % at 10.9 µM; NS3 helicase DNA unwinding;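 active = inhibition above the mean of all tested compounds plus 3 SD, cutoff set per campaign, cut at about 36% in these data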
FID counter trip = compounds displacing fluorescent DNA intercalator, artefact control for HCV NS3 helicase inhibitor project, biochemical, FID fluorescence, triplicate | shares compounds with HCV NS3 hel inh | DNA fluorescent intercalator displacement | inhibition, % at 7.9 µM | actives 4% (n = 1,600) | AID 1945, 2009; in the data active = inhibition above about 37%;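 also: 0% = vehicle and 100% = reference compound; higher means more displacement of ethidium bromide from the DNA hairpin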
FID counter DR = compounds displacing fluorescent intercalator from DNA, dose response, counter-screen for HCV NS3 helicase inhibitor project, biochemical, fluorescence | fluorescent intercalator displacement from DNA | AID 2172, 2009 | IC50, µM | 120 tested, under 10 active | shares compounds with HCV NS3 hel inh; call rule not given here
An asterisk follows results filed as active; / = not tested or not shown. Shown are actives, neighbours in structure and some others; about 5.2% of the full set was active somewhere.

SMILES	PfM18AAP inh	ALR inh	HCV core dimer	HCV NS3 hel inh	EBNA-1 inhibitor	ZTA counter	NS3 hel confirm	FID counter trip	others
Cc1nn(Cc2ccccc2)c(Cl)c1/C=C/C(=O)OCC(=O)N(C)C1CCS(=O)(=O)C1 (centres undefined)	-0.1	5.4	0.2	46.4*	4.0	-2.8	-11.6	-19.7
Cc1ccc(-c2cc(C(=O)NCCCn3ccnc3)c3cc(Br)ccc3n2)o1	0.5	-2.3	16.1	-19.7	4.3	-3.8	/	/
CC(C)(C)NC(=O)CSc1nnc(NC(=O)c2ccccc2Cl)s1	-10.7	1.1	0.0	8.4	-1.2	-0.5	/	/
CCN(C1CCCCC1)S(=O)(=O)CCNC(=O)c1ccccc1	/	1.1	-1.7	/	-7.7	-4.7	/	/
CC(C)(C)c1ccccc1NC(=O)CN1C(=O)NC(Cc2ccccc2)C1=O (centres undefined)	/	-7.1	-5.6	/	-11.8	-26.6	/	/
CCCCCOc1ccc(C2C(C(=O)c3ccc(C)o3)=C(O)C(=O)N2c2cc(C)on2)cc1 (centres undefined)	21.3	98.1*	13.6	62.6*	12.4	22.6	162.1*	-38.8	FID counter DR=>79.4
COc1ccc(-c2nc3c(c(SCC(=O)Nc4cccc(O)c4)n2)Cc2c(CO)cnc(C)c2O3)cc1	10.9	-8.0	70.6*	69.5*	-7.9	1.8	2.4	-4.4
O=C(/C=C/c1ccc2c(c1)OCO2)c1ccc(F)cc1	12.4	5.5	8.8	-2.1	2.7	0.6	/	/
CCOC(=O)c1sc(N2C(=O)C(O)=C(C(=O)c3ccco3)C2c2ccc([N+](=O)[O-])cc2)nc1C (centres undefined)	17.2	/	-3.3	36.9*	0.8	-16.8	105.6*	28.0
CCOC(=O)[C@H]1[C@H]2COc3ccc(Br)cc3[C@@H]2N2C(=O)c3ccc(Cl)cc3NC(=O)[C@@]12C	/	/	22.7	/	4.6	13.4	/	/
COc1ccc(-c2csc(NC(=O)C3CSC4(C)CCC(=O)N34)n2)c(OC)c1 (centres undefined)	/	/	2.0	/	-0.6	-7.8	/	/
COc1ccc(OC)c(NC(=O)Nc2ccccc2C)c1	3.7	-11.4	1.2	4.3	-6.0	6.6	/	/
CCn1c(SCC(=O)c2c(N)n(C3CC3)c(=O)[nH]c2=O)nc2cc(S(N)(=O)=O)ccc21	/	-4.2	/	/	/	9.3	/	/
Cc1nc(-c2ccc(-n3nncc3-c3ccco3)cc2)cs1	15.7	1.0	5.0	56.2*	7.7	-6.7	-16.6	-21.5
O=C1NN(c2ccc(Br)cc2)C(=O)/C1=C\c1ccc(O)cc1O	5.5	/	3.5	38.7*	-13.6	-9.9	57.8*	16.6
Cc1ccc(/C=N/NC(=O)NC2CCCCC2)o1	6.7	-2.2	21.0	7.2	-8.3	-19.6	/	/
O=c1cc(CSc2ccc(Cl)cc2)[nH]c2[nH]n(-c3ccccc3)c(=O)c12	-14.8	84.7*	-7.0	40.3*	11.1	3.7	52.9*	-5.4	FID counter DR=>79.4
COc1ccc(S(=O)(=O)/N=C2/NC(=O)/C(=C/c3ccco3)S2)cc1	5.3	98.7*	2.0	36.5*	5.6	10.6	78.2*	-2.3	FID counter DR=>79.4
Cc1ccc(S(=O)(=O)Nc2nc3ccccc3nc2NCc2ccco2)cc1	27.2	-17.1	2.4	36.0*	-7.3	6.7	39.6*	-1.3
CCOC(=O)c1sc2nc3c(SCCC(=O)O)cc(C(=O)c4cc(OC)ccc4O)cn3c(=O)c2c1C	7.5	/	/	40.5*	/	/	82.5*	14.1	FID counter DR=>79.4
CC1CCCCC1NC(=O)COC(=O)c1c2c(nc3ccccc13)/C(=C/c1ccco1)CC2 (centres undefined)	11.4	-5.0	97.2*	46.6*	9.9	-10.1	97.0*	0.7	FID counter DR=>79.4
CN(C(=O)CSc1nnc(N)s1)C1CCCCC1	-7.1	2.6	-20.1	36.6*	-10.7	1.4	-7.1	8.2
Cc1ccc(N2C(=O)CC(N(O)C3CC(=O)N(c4ccc(C)cc4)C3=O)C2=O)cc1 (centres undefined)	-10.0	20.0	0.1	37.5*	3.8	12.0	-14.2	-11.9

Screens deposited in PubChem by several laboratories.
